Test results as given in ChEMBL document CHEMBL4680079, “Discovery of a Quinoline-4-carboxamide Derivative with a Novel Mechanism of Action, Multistage Antimalarial Activity, and Potent in Vivo Efficacy” (J Med Chem, 2016).
≈ marks a conversion by molar mass, not a printed value.

Key:
Plasmodium berghei [1] = assay: Antiplasmodial activity against Plasmodium berghei ookinete form assessed as growth inhibition incubated for 22 hrs by GFP-based fluorescence microscopic analysis; format: functional, organism-based
Plasmodium yoelii = assay: Antiplasmodial activity against Plasmodium yoelli liver stage forms; format: functional, organism-based
Plasmodium falciparum [2] = assay: Antiplasmodial activity against late stage (IV/V) Plasmodium falciparum NF54 gametocytes transfected with GFP-LUC assessed as growth inhibition incubated for 72 hrs by mitotracker Red-CMXROS dye based fluorescence microscopic analysis; format: functional, organism-based; conditions: NF54, 72 h
How it was run: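 NF54 pfs16-LUC-GFP stage IV–V gametocytes (10% parasitaemia, 0.1% haematocrit) exposed to compound in 0.4% DMSO, three concentrations per log, for 72 h at 37°C under 5% CO2/5% O2/90% N2. MitoTracker Red CM-H2Xros then added for 16 h and viable gametocytes counted by imaging.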

Plasmodium falciparum [3] = assay: Antiplasmodial activity against chloroquine-sensitive Plasmodium falciparum 3D7 infected in human red blood cells assessed as growth inhibition by SYBR Green fluorescence assay; format: functional, organism-based, RBC; conditions: 3D7, Erythrocyte
How it was run: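 P. falciparum 3D7 grown in 5% human red cells in RPMI 1640 (pH 7.3) with 0.5% Albumax II, hypoxanthine and gentamicin at 37°C under 1% O₂/3% CO₂. Growth measured by SYBR green fluorescence (ex 485/em 528 nm), with mefloquine as assay control. EC50 calculated.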

MRC5 = assay: Antiproliferative activity against human MRC5 cells assessed as reduction in cell viability after 68 hrs by resazurin dye based fluorescence assay; conditions: MRC5, 68 h
How it was run: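 MRC-5 fibroblasts plated overnight as monolayers, exposed to compound pre-diluted in MEM for 68 h. Resazurin then added (final 50 μM) for 3 h, fluorescence read at ex 528/em 590 nm. Signal converted to % inhibition against high- and no-inhibition controls. Plates accepted at Z' > 0.5.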

[4] = Intrinsic clearance in CD1 mouse liver microsomes at 0.5 uM in presence of NADPH incubated upto 30 mins by UPLC-MS/MS analysis; format: ADME, Microsome; conditions: 0.5 h
How it was run: (§1)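 Compound at 0.5 μM incubated with female CD1 mouse, male Sprague-Dawley rat or pooled human liver microsomes (0.5 mg/mL, 50 mM potassium phosphate, pH 7.4). Reaction started with excess NADPH. Samples taken at 0-30 min, quenched in acetonitrile, analysed by UPLC-MS/MS. Verapamil used as control, single time course.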

[5] = Kinetic aqueous solubility of the compound by laser nephelometry; format: physicochemical; conditions: read-out: Kinetic_solubility
How it was run: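 Kinetic solubility measured by laser nephelometry. DMSO serial dilutions diluted into water to give final 100–5 μg/mL at 1.0% DMSO. Read immediately, in triplicate aliquots.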

[6] = Permeability of the compound at 10 uM incubated for 5 hrs by UPLC-MS/MS analysis based PAMPA method; format: ADME; conditions: read-out: permeability
How it was run: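 PAMPA run on a lipid-oil-lipid tri-layer filter at pH 7.4. Compound at 10 μM in PBS (DMSO ≤5%) in donor wells, PBS in acceptor wells, kept 5 h at room temperature. Both compartments quantified by UPLC-MS/MS. Data accepted only when recovery exceeded 70%.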

[7] = Intrinsic clearance in human liver microsomes at 0.5 uM in presence of NADPH incubated upto 30 mins by UPLC-MS/MS analysis; format: ADME, Microsome; conditions: 0.5 h; how it was run: as §1
[8] = target: Voltage-gated inwardly rectifying potassium channel KCNH2 (Homo sapiens, UniProt Q12809); assay: Inhibition of human ERG by IonWorks patch-clamp electrophysiology method
How it was run: (§2)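 hERG K⁺ channel inhibition measured by IonWorks patch-clamp electrophysiology. Eight-point concentration-response curves made from 3-fold serial dilutions down from the maximum final assay concentration. Each curve generated on 2 occasions.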

[9] = Clearance in NMRI mouse blood at 3 mg/kg, iv administered as bolus dose by UPLC-MS/MS analysis; format: ADME, organism-based
How it was run: (§3)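 Intravenous bolus solution, 3 mg free base/kg (5 mL/kg; 10% DMSO, 90% saline), given to female NMRI mice (n=3). Compound level in blood determined by UPLC-MS/MS. PK parameters derived from the blood concentration-time curve.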

[10] = Volume of distribution at steady state in NMRI mouse at 3 mg/kg, iv administered as bolus dose by UPLC-MS/MS analysis; format: ADME, organism-based; conditions: in vivo, read-out: Vdss; how it was run: as §3
[11] = Half-life in NMRI mouse at 3 mg/kg, iv administered as bolus dose by UPLC-MS/MS analysis; format: ADME, organism-based; conditions: in vivo; how it was run: as §3
[12] = Cmax in NMRI mouse at 10 mg/kg, po administered as gavage by UPLC-MS/MS analysis; format: ADME, organism-based; design: route oral, dose 10 mg/kg; conditions: in vivo
How it was run: (§4)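 Female NMRI mice (n=3) dosed by oral gavage as a solution at 10 mg free base/kg (10 mL/kg; vehicle 5 or 10% DMSO, 40% PEG400). Blood levels measured by UPLC-MS/MS. Parameters derived from the blood concentration-time curve.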

[13] = AUC in NMRI mouse at 10 mg/kg, po administered as gavage by UPLC-MS/MS analysis; format: ADME, organism-based; design: dose 10 mg/kg; conditions: in vivo; how it was run: as §4
[14] = Tmax in NMRI mouse at 10 mg/kg, po administered as gavage by UPLC-MS/MS analysis; format: ADME, organism-based; conditions: in vivo; how it was run: as §4
[15] = Oral bioavailability in NMRI mouse at 10 mg/kg administered via gavage by UPLC-MS/MS analysis; format: ADME, organism-based; conditions: in vivo; how it was run: as §4
Plasmodium berghei [16] = assay: Antiplasmodial activity against Plasmodium berghei ANKA infected in NMRI mouse assessed as reduction in parasitemia at 30 mg/kg, po QD for 4 days; format: functional; design: scale not given: the % may be the effect or the level left; conditions: time 4 day
How it was run: (§5)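 Female NMRI mice (n=3 per group, randomized, not blinded) infected with GFP-transfected P. berghei ANKA. Oral dosing once daily for 4 days in 10% DMSO/40% PEG400/50% water or HPMC suspension vehicle. Parasitaemia measured by flow cytometry on blood collected 96 h after infection. Mice watched for toxicity over 4 h post-dose each day.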

Plasmodium berghei [17] = assay: Antiplasmodial activity against Plasmodium berghei ANKA infected in NMRI mouse assessed as survival days at 30 mg/kg, po QD for 4 days; format: functional; conditions: time 4 day
Plasmodium berghei [18] = assay: Antiplasmodial activity against Plasmodium berghei ANKA infected in NMRI mouse assessed as reduction in parasitemia at 10 mg/kg, po QD for 4 days; format: functional; design: scale not given: the % may be the effect or the level left; conditions: time 4 day; how it was run: as §5
Plasmodium berghei [19] = assay: Antiplasmodial activity against Plasmodium berghei ANKA infected in NMRI mouse assessed as survival days at 10 mg/kg, po QD for 4 days; format: functional; conditions: time 4 day
Plasmodium berghei [20] = assay: Antiplasmodial activity against Plasmodium berghei infected in NMRI mouse assessed as reduction in parasitemia at 3 mg/kg, po QD for 4 days; format: functional; design: scale not given: the % may be the effect or the level left; conditions: time 4 day; how it was run: as §5
Plasmodium berghei [21] = assay: Antiplasmodial activity against Plasmodium berghei ANKA infected in NMRI mouse assessed as survival days at 3 mg/kg, po QD for 4 days; format: functional; conditions: time 4 day
Plasmodium berghei [22] = assay: Antiplasmodial activity against Plasmodium berghei ANKA infected in NMRI mouse assessed as reduction in parasitemia at 1 mg/kg, po QD for 4 days; format: functional; design: scale not given: the % may be the effect or the level left; conditions: time 4 day; how it was run: as §5
Plasmodium berghei [23] = assay: Antiplasmodial activity against Plasmodium berghei ANKA infected in NMRI mouse assessed as survival days at 1 mg/kg, po QD for 4 days; format: functional; conditions: time 4 day
Plasmodium berghei [24] = assay: Antiplasmodial activity against GFP-transfected Plasmodium berghei ANKA infected in NMRI mouse assessed as reduction in parasitemia by measuring effective dose administered once daily oral dose for 4 days; format: functional; conditions: 96 h, time 4 day; how it was run: as §5
HepG2 = assay: Antiproliferative activity against human HepG2 cells assessed as reduction in cell viability; format: cell-based
[25] = Intrinsic clearance in Sprague-Dawley rat liver microsomes at 0.5 uM in presence of NADPH incubated upto 30 mins by UPLC-MS/MS analysis; format: ADME, Microsome; conditions: 0.5 h; how it was run: as §1
[26] = Protein binding in CD1 mouse plasma measured after 5 hr by UPLC-MS/MS analysis based equilibrium dialysis method; format: ADME, cell-free; conditions: mouse, 5 h
How it was run: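 Equilibrium dialysis of female CD1 mouse plasma spiked at 10 μg/mL (12-14 kDa membrane) against isotonic buffer for 5 h at ~37°C with shaking. Unbound fraction taken as the buffer/plasma peak-area ratio by UPLC-MS/MS. n=6 replicates, run in triplicate.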

hERG (KCNH2) = hERG (KCNH2) (Homo sapiens, UniProt Q12809); assay: Inhibition of human ERG at 11 uM by IonWorks patch-clamp electrophysiology method relative to control; how it was run: as §2
[27] = Toxicity in NMRI mouse assessed as maximum tolerated dose administered twice a day for 4 days; conditions: in vivo, time 4 day

Chain of Voltage-gated inwardly rectifying potassium channel KCNH2 (Q12809 whole entry): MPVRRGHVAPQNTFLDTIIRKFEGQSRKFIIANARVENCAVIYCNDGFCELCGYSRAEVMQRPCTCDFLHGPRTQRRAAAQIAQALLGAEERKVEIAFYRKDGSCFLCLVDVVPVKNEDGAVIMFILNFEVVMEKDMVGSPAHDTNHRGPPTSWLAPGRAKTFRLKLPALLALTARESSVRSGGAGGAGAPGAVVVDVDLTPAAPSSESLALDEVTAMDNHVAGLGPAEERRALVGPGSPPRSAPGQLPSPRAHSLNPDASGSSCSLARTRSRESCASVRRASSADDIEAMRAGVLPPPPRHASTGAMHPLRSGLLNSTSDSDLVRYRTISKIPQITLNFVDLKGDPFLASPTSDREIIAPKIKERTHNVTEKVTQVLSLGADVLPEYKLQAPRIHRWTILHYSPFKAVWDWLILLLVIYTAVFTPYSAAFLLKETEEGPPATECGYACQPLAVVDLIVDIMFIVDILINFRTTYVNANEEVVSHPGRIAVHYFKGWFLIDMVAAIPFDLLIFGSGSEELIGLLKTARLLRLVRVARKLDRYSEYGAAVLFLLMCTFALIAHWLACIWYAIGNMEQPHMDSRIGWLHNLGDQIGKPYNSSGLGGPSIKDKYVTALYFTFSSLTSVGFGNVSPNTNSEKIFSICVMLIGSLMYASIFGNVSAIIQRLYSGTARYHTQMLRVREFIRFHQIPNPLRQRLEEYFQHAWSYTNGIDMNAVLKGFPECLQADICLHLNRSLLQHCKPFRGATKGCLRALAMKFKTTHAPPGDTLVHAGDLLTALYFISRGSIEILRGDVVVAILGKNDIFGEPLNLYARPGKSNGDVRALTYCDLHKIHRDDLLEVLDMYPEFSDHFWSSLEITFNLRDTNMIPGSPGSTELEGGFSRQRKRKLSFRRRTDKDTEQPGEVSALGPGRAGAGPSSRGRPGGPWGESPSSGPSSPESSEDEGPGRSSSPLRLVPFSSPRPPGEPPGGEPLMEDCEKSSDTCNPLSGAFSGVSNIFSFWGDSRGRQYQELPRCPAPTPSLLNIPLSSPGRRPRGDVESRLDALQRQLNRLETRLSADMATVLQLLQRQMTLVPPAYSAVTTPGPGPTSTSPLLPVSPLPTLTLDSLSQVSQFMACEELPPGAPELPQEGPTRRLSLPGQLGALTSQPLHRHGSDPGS
Chain of hERG (KCNH2) (Q12809 whole entry): as above

SMILES | EC50 (Plasmodium falciparum [3]) | EC50 (MRC5) | CLH [4] | solubility kinetic [5] | Papp at 5 h, 10 µM [6] | CLH [7] | IC50 [8] | clearance [9] | Vd [10] | half-life [11] | Cmax [12] | AUC [13] | Tmax [14] | bioavailability [15] | Activity (Plasmodium berghei [16]) | Survival (Plasmodium berghei [17]) | other results
O=C(NCCN1CCCC1)c1cc(NCCCCN2CCOCC2)nc2ccc(Cl)cc12 | 4 nM | 13000 nM | 2 mL/min/g | 217 µM (≈ 99.8 µg/mL) | 0.2 ×10⁻⁶ cm/s | < 1 mL/min/g | > 11000 nM | 4 mL/min/kg | 3.5 L/kg | 12.5 h | 579 ng/mL | 2940 ng·h/mL | 2 h | 16% | 99.8% | 22 days | EC50 (Plasmodium berghei [1]): 5 nM; EC50 (Plasmodium yoelii): 18 nM; EC50 (Plasmodium falciparum [2]): 104 nM; Activity (Plasmodium berghei [18]): 99.7%; Survival (Plasmodium berghei [19]): 15 days; Activity (Plasmodium berghei [20]): 96%; Survival (Plasmodium berghei [21]): 9 days; Activity (Plasmodium berghei [22]): 48%; Survival (Plasmodium berghei [23]): 6 days; ED90 (Plasmodium berghei [24]): 2.6 mg/kg
O=C(NCCNC1CC1)c1cc(-c2ccc(CN3CCOCC3)cc2)nc2ccc(F)cc12 | 2 nM |  | 2 mL/min/g |  | 4.9 ×10⁻⁶ cm/s |  |  |  |  |  |  |  |  |  |  |  | EC50 (HepG2): > 50000 nM
O=C(NCCN1CCCC1)c1cc(NCCCN2CCOCC2)nc2ccc(F)cc12 | 70 nM | 41000 nM | 0.8 mL/min/g | 230 µM (≈ 98.8 µg/mL) | 0.23 ×10⁻⁶ cm/s | < 0.5 mL/min/g | > 11000 nM | 14 mL/min/kg | 3 L/kg | 3.2 h | 315 ng/mL | 1550 ng·h/mL | 2 h | 15% | 93% | 7 days | CLH [25]: < 0.5 mL/min/g; PPB [26]: 59%; inhibition at 11 µM (hERG (KCNH2)): 16%; MTD at 96 h [27]: 300 mg/kg
